In PubChem BioAssay:
Records with an inconclusive call do not appear.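 The calls were made as follows, unless noted: active = inhibition over a set limit, the all-compound mean plus 3 SD, in both replicate runs; inconclusive = over that limit in just one replicate run; inactive = at or under that limit in both runs.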

What was measured:
[1] = S. cerevisiae growth inhibition in permissive medium (OD615), pilot counter-assay for S. cerevisiae lifespan shortening project, permissive growth control (AID 705;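 active = growth inhibition above 25% in both replicates, a cutoff set 3 SD above the mean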); details: OD615, 24 h, at 10 µM, hits give high values
In short: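 Timing: 24 h exposure, 30 °C / Material: Saccharomyces cerevisiae strain carrying genetically modified DeaD replicative-lifespan system / Signal: OD at 615 nm / Compound: 10 µM single dose, 0.25% DMSO / Medium: SC raffinose/galactose permissive medium / Evaluation: reduction in yeast growth (OD615)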

[2] = S. cerevisiae growth inhibition in restrictive medium, OD615, pilot screen, restrictive growth control, yeast lifespan reduction project (AID 706;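 active = growth inhibition above a set limit, 3 SD over mean compound inhibition, in both replicates, cut at about 43% in these data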;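 also: modified DeaD lifespan yeast strain shifted to restrictive glucose medium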); details: OD615, 48 h, at 10 µM, hits give high values
In short: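 System: Engineered S. cerevisiae DeaD strain | Detection: OD615 | Buffer or medium: CSMM-D glucose medium | Doses: 10 µM compound, 0.25% DMSO | Timing: 4 h pre-growth plus 48 h compound exposure, 30 °C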

[3] = doxorubicin toxicity protection in MRP-1 cells – H69AR cells, CellTiter-Glo, duplicate, MRP-1 activator project, pilot screen (AID 807;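 active = viability increase at or above a cutoff of the median across tested compounds plus 3 SD, cut at about 8.5% in these data, passing the limit was not always enough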;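 also: compound pretreatment 18-22 h then 72 h combined with doxorubicin; 0% = doxorubicin alone and 100% = vehicle without doxorubicin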); details: H69AR viability with doxorubicin, CellTiter-Glo luminescence; at 10 µM; hits give high values
[4] = viability of HCT116 without oncogenic beta-catenin – human colon tumor cells, pilot screen (AID 823;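 active = cell viability at or below a set limit in both duplicate runs, the limit being the all-compound median minus 4 SD, cut at about 23% in these data, passing the limit was not always enough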;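 also: 0% = wells killed by 20 µM Hyamine and 100% = untreated DMSO cell wells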); details: HCT116 beta-catenin knockout viability, CellTiter-Glo, 60 h; at 10 µM; hits give low values
[5] = viability of PTEN-null HCT116 cells – cell-based, HCT116 clonal line, CellTiter-Glo, pilot screen (AID 824;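 active = viability at or below 27.92% in each of two runs, the all-compound median minus 4 SD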;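 also: 0% = 20 µM Hyamine control and 100% = vehicle cell control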); details: HCT116 PTEN-deleted viability, 60 h, at 10 µM, hits give low values
[6] = RAM pathway blockade in budding yeast – dse1pr::URA3 reporter, 5-FOA selection, pilot screen (AID 869);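 also: 0% = DMSO wells with no growth and 100% = 10 µM 1-NA-PP1 with full growth; RAM network block rescues cells from 5-FOA so hits raise OD615 growth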; details: S. cerevisiae dse1pr::URA3 5-FOA growth, OD615, 2 d; at 10 µM; hits give high values; strain carries analog-sensitive mutant Cbk1 kinase
[7] = RAM signaling pathway blockade in yeast – S. cerevisiae, Pdr1DBD-CYC8 efflux-inhibited sensitized strain, primary screen (AID 1298;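 active = RAM network inhibition above 8.4% in each of two replicates, 3 SD over the compound average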;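 also: 0% = DMSO untreated cells without growth and 100% = 10 µM 1-NA-PP1 full growth; higher means more yeast growth rescued from 5-FOA killing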); details: S. cerevisiae cbk1-as DSE1-URA3 strain, 5-FOA growth OD615, 2 d; at 50 µM; hits give high values

CC(=O)Oc1ccc(C(=O)Nc2nccs2)cc1
inactive: growth inhibition [1] -7.33% | growth inhibition [2] -14.7% | viability increase [3] -4.75% | viability [4] 88.2% | viability [5] 80.3% | inhibition [6] 3.5% | RAM network inhibition [7] 0.1%

O=C(NC1CCCCC1)N1CCCCCC1
inactive: growth inhibition [1] 1.12% | growth inhibition [2] -18% | viability increase [3] -0.52% | viability [4] 96.6% | viability [5] 97.5% | inhibition [6] 0.64% | RAM network inhibition [7] 3.56%

Cc1cc(/C=N/n2cnnc2)c(C)n1-c1cc(Cl)ccc1Cl
inactive: growth inhibition [1] 3.15% | growth inhibition [2] 18.3% | viability increase [3] -3.01% | viability [4] 51.9% | viability [5] 69.7% | inhibition [6] 1.85% | RAM network inhibition [7] 1.38%

COc1cc(OC)c(C2N(c3ccc(Cl)cc3)C(=O)C3CCCN32)cc1OC (stereo not drawn)
inactive: growth inhibition [1] -2.8% | growth inhibition [2] -2.08% | viability increase [3] -2.63% | viability [4] 105% | viability [5] 96.7% | inhibition [6] 2.59% | RAM network inhibition [7] 3.82%

CC1CCN(CCCNC(=O)CN2CCN(Cc3ccc(Cl)cc3)C2=O)CC1
inactive: growth inhibition [1] -8.6% | growth inhibition [2] -8.52% | viability increase [3] -0.83% | viability [4] 90.8% | viability [5] 89.3% | inhibition [6] 2.27% | RAM network inhibition [7] 4.2%

CCCCCn1c(C(C)NC(=O)CCC)nc2ccccc21 (stereo not drawn)
inactive: growth inhibition [1] -3.78% | growth inhibition [2] -2.23% | viability increase [3] -1.22% | viability [4] 85.7% | viability [5] 88.7% | inhibition [6] -0.165% | RAM network inhibition [7] 2.32%

CCCC(=O)C1=C(O)C(C(=O)OC)C(C)(C)CC1=Nc1ccncc1 (stereo not drawn)
inactive: growth inhibition [1] 0.755% | growth inhibition [2] 9.75% | viability increase [3] -2.84% | viability [4] 96.7% | viability [5] 94.6% | inhibition [6] 0.73% | RAM network inhibition [7] 0.11%

COc1ccc(CN2CCCC2C(=O)Nc2ccc(OC)c(OC)c2)cc1OC (stereo not drawn)
inactive: growth inhibition [1] -5.96% | growth inhibition [2] -5.92% | viability increase [3] -2.8% | viability [4] 102% | viability [5] 97.3% | inhibition [6] 0.71% | RAM network inhibition [7] 0.26%

Cc1cc(C(=O)NC2CCCC2)on1
inactive: growth inhibition [1] -11.8% | growth inhibition [2] -21.1% | viability increase [3] 0.32% | viability [4] 107% | viability [5] 102% | inhibition [6] 1.71% | RAM network inhibition [7] 1.5%

O=C(NCc1ccco1)Nc1ccc(Br)cc1
inactive: growth inhibition [1] 3.96% | growth inhibition [2] 5.27% | viability increase [3] -2.7% | viability [4] 95.7% | viability [5] 97.7% | inhibition [6] 1.09% | RAM network inhibition [7] 5.07%

O=S(=O)(NCc1csc(-c2cccnc2)n1)c1cccs1
inactive: growth inhibition [1] 5.38% | growth inhibition [2] -1.74% | viability increase [3] -0.79% | viability [4] 98% | viability [5] 90% | inhibition [6] 1.69% | RAM network inhibition [7] 1.3%

CC(=O)c1cccc(NC(=O)C2CCCN(S(=O)(=O)c3cccc4cccnc34)C2)c1 (stereo not drawn)
inactive: growth inhibition [1] -10.5% | growth inhibition [2] -5.17% | viability increase [3] -2.34% | viability [4] 83.5% | viability [5] 73.7% | inhibition [6] 2.18% | RAM network inhibition [7] 4.5%

CCC(=O)N1CCc2cc(Br)cc(S(=O)(=O)N3CCN(C(=O)c4ccco4)CC3)c21
inactive: growth inhibition [1] -4.72% | growth inhibition [2] -21.7% | viability increase [3] -1.56% | viability [4] 91.6% | viability [5] 95.4% | inhibition [6] 2.48% | RAM network inhibition [7] 1.88%

O=C(Cn1cc(C(=O)c2cccs2)c2ccccc21)NCc1ccc2c(c1)OCO2
inactive: growth inhibition [1] -5.79% | growth inhibition [2] -15.1% | viability increase [3] -2.32% | viability [4] 94.6% | viability [5] 86.4% | inhibition [6] 1.08% | RAM network inhibition [7] 2.74%

O=C(COC(=O)c1ccc(Br)o1)Nc1nc2ccccc2s1
inactive: growth inhibition [1] -11.2% | growth inhibition [2] -4.01% | viability increase [3] -4.65% | viability [4] 90.5% | viability [5] 87.8% | inhibition [6] 0.75% | RAM network inhibition [7] 1.88%

COc1ccccc1NC(=O)Cc1noc(CSc2nnc(C)s2)n1
inactive: growth inhibition [1] -3.75% | growth inhibition [2] 0.765% | viability increase [3] -2.11% | viability [4] 97.2% | viability [5] 97.6% | inhibition [6] 0.43% | RAM network inhibition [7] 5.03%

CC(Oc1ccc(Cl)cc1Cl)C(=O)NCCN1CCOCC1 (stereo not drawn)
inactive: growth inhibition [1] -8.7% | growth inhibition [2] 4.87% | viability increase [3] -2.33% | viability [4] 100% | viability [5] 97.5% | inhibition [6] -0.29% | RAM network inhibition [7] 1.53%

C=CCn1c(=N)n(CC(O)COc2ccccc2OC)c2ccccc21 (stereo not drawn)
inactive: growth inhibition [1] -4.97% | growth inhibition [2] 0.15% | viability increase [3] -4.19% | viability [4] 73.9% | viability [5] 77.4% | inhibition [6] 1.92% | RAM network inhibition [7] 1.07%

O=C(NCCc1ccc(Cl)cc1)c1nnc(Cc2ccc(Cl)cc2)o1
inactive: growth inhibition [1] -3.81% | growth inhibition [2] 3.52% | viability increase [3] 0.2% | viability [4] 103% | viability [5] 103% | inhibition [6] 2.82% | RAM network inhibition [7] 7.52%

CCOc1ccccc1C1CC(c2ccc(Cl)cc2)Nc2nc(N)nn21 (stereo not drawn)
inactive: growth inhibition [1] 0.515% | growth inhibition [2] 23% | viability increase [3] 1.4% | viability [4] 66.3% | viability [5] 77.6% | inhibition [6] -0.11% | RAM network inhibition [7] 1.24%

Cc1ccc(NC(=O)C2C3C=CC4(CN(Cc5cccnc5)C(=O)C24)O3)cc1 (stereo not drawn)
inactive: growth inhibition [1] 5.17% | growth inhibition [2] -7.85% | viability increase [3] -1.21% | viability [4] 74.4% | viability [5] 97.3% | inhibition [6] 0.77% | RAM network inhibition [7] 2.87%

CCOC(=O)c1cnn2c(C(F)(F)F)cc(-c3ccccc3)nc12
inactive: growth inhibition [1] -6.86% | growth inhibition [2] -9.75% | viability increase [3] -3.13% | viability [4] 84% | viability [5] 86.9% | inhibition [6] 2.29% | RAM network inhibition [7] 2.4%

NC(=O)CSc1ncc(-c2ccccc2)[nH]1
inactive: growth inhibition [1] -4.49% | growth inhibition [2] -3.75% | viability increase [3] -3.58% | viability [4] 101% | viability [5] 93.7% | inhibition [6] 0.715% | RAM network inhibition [7] 4.43%

Cc1ccc(C2=CC(c3ccc(N(C)C)cc3)n3nnnc3N2)cc1 (stereo not drawn)
inactive: growth inhibition [1] -10.6% | growth inhibition [2] 7.92% | viability increase [3] -4.61% | viability [4] 84% | viability [5] 77.3% | inhibition [6] 2.63% | RAM network inhibition [7] -0.47%
